According to PubChem BioAssay:
Results filed as inconclusive are left out.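 How the source made its calls, unless noted: active means growth inhibition above 25% in both replicates, a cutoff set 3 SD above the mean; inconclusive means above 25% in only one replicate; inactive means the rest.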

What was measured:
[1] = OD615 S. cerevisiae growth inhibition, permissive medium, pilot counter-assay, permissive growth control for S. cerevisiae lifespan shortening project (AID 705); settings: OD615, 24 h, at 10 µM, stronger effect = higher value
How it was run: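 Material: engineered DeaD yeast; compound dosing: one dose 10 µM, DMSO 0.25% final; measure: yeast growth inhibition indicated by reduced 24 h OD615; detection: OD615 turbidity read; incubation: cells pre-grown 4 h, then 24 h compound exposure, 30 °C humidified; medium: permissive synthetic complete medium with raffinose and galactose carbon sources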

[2] = Restrictive medium S. cerevisiae growth inhibition, OD615, pilot screen of yeast lifespan reduction project, restrictive growth control (AID 706;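 active means growth inhibition above a set limit, 3 SD over mean compound inhibition, in both replicates, cut at about 43% in these data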;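 further: modified DeaD lifespan yeast strain shifted to restrictive glucose medium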); settings: OD615, 48 h, at 10 µM, stronger effect = higher value
How it was run: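 material = engineered S. cerevisiae DeaD strain | medium = glucose-based CSMM-D restrictive medium | times = 4 h pre-incubation, 48 h exposure at 30 °C | technique = OD615 absorbance reading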

[3] = viability gain of MRP-1-high H69AR cells under doxorubicin, pilot screen, MRP-1 activator project, CellTiter-Glo, duplicate (AID 807;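 active means viability increase at or above a cutoff of the median across tested compounds plus 3 SD, cut at about 8.5% in these data, passing the limit was not always enough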;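 further: compound pretreatment 18-22 h then 72 h combined with doxorubicin; 0% = doxorubicin alone and 100% = vehicle without doxorubicin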); settings: H69AR viability with doxorubicin, CellTiter-Glo luminescence; at 10 µM; stronger effect = higher value
[4] = growth suppression of beta-catenin knockout HCT116, pilot screen, human colon tumor cells (AID 823;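 active means cell viability at or below a set limit in both duplicate runs, the limit being the all-compound median minus 4 SD, cut at about 23% in these data, passing the limit was not always enough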;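 further: 0% = wells killed by 20 µM Hyamine and 100% = untreated DMSO cell wells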); settings: CellTiter-Glo, 60 h, at 10 µM, stronger effect = lower value
[5] = growth suppression of PTEN-deleted HCT116, pilot screen, cell-based, HCT116 clonal line, CellTiter-Glo (AID 824;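 active means viability at or below 27.92% in each of two runs, the all-compound median minus 4 SD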;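 further: 0% = 20 µM Hyamine control and 100% = vehicle cell control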); settings: 60 h, at 10 µM, stronger effect = lower value
[6] = inhibitors of the yeast RAM network, pilot screen, dse1pr::URA3 reporter, 5-FOA selection (AID 869;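 active means inhibition over a set limit, the all-compound mean plus 3 SD, in both replicate runs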;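 further: 0% = DMSO wells with no growth and 100% = 10 µM 1-NA-PP1 with full growth; RAM network block rescues cells from 5-FOA so hits raise OD615 growth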); settings: S. cerevisiae dse1pr::URA3 5-FOA growth, OD615, 2 d; at 10 µM; stronger effect = higher value; strain carries analog-sensitive mutant Cbk1 kinase
[7] = RAM signaling pathway blockade in yeast – S. cerevisiae, Pdr1DBD-CYC8 efflux-inhibited sensitized strain, primary screen (AID 1298;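 active means RAM network inhibition above 8.4% in each of two replicates, 3 SD over the compound average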;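 further: 0% = DMSO untreated cells without growth and 100% = 10 µM 1-NA-PP1 full growth; higher means more yeast growth rescued from 5-FOA killing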); settings: S. cerevisiae cbk1-as DSE1-URA3 strain, 5-FOA growth OD615, 2 d; at 50 µM; stronger effect = higher value

C=CCN(C1CCCCC1)S(=O)(=O)c1ccc2c(c1)oc(=O)n2C
inactive: growth inhibition [1] -16.7% | growth inhibition [2] -11.6% | viability increase [3] -4.14% | viability [4] 86.5% | viability [5] 80.4% | inhibition [6] 2.28% | RAM network inhibition [7] 6%

Cc1cc(=S)n(-c2ccccc2)n1C
inactive: growth inhibition [1] 1.78% | growth inhibition [2] 7.75% | viability increase [3] -0.34% | viability [4] 102% | viability [5] 95.4% | inhibition [6] 1.21% | RAM network inhibition [7] 0.45%

O=C1CCC/C1=c1\s/c(=C\c2cccnc2)c(=O)n1-c1ccccc1
inactive: growth inhibition [1] -9.13% | growth inhibition [2] -8.32% | viability increase [3] -5.83% | viability [4] 103% | viability [5] 89.6% | inhibition [6] 0.465% | RAM network inhibition [7] 7.11%

Cn1cccc1Cc1nnc(SCC(=O)N2CCCCCC2)n1-c1ccc(F)cc1
inactive: growth inhibition [1] 0.935% | growth inhibition [2] 18% | viability increase [3] -1.67% | viability [4] 84% | viability [5] 88.5% | inhibition [6] 1.27% | RAM network inhibition [7] 4.48%

COC(=O)c1ccc(COc2ccc3c(C)c(C)c(=O)oc3c2)o1
inactive: growth inhibition [1] -4.33% | growth inhibition [2] -4.88% | viability increase [3] -0.68% | viability [4] 101% | viability [5] 105% | inhibition [6] 1.5% | RAM network inhibition [7] 5.89%

CCOc1ccc(C2CC(c3ccc(OC)cc3)n3ncnc3N2)cc1 (stereo unspecified)
inactive: growth inhibition [1] 1.92% | growth inhibition [2] 21% | viability increase [3] 0.61% | viability [4] 104% | viability [5] 99% | inhibition [6] -0.22% | RAM network inhibition [7] 4.99%

Cc1ccc(-c2nc(C#N)c(N3CCCCC3)o2)cc1
inactive: growth inhibition [1] -4.44% | growth inhibition [2] -6.95% | viability increase [3] -1.61% | viability [4] 98% | viability [5] 78.1% | inhibition [6] 1.51% | RAM network inhibition [7] 3.37%

CCOC(=O)c1ccc2ncc(C(=O)OCC)c(NCCCN3CCOCC3)c2c1
inactive: growth inhibition [1] -4.12% | growth inhibition [2] 8.23% | viability increase [3] -5.66% | viability [4] 81.2% | viability [5] 84.5% | inhibition [6] 0.495% | RAM network inhibition [7] 0.57%

CCOC(=O)C1CCN(S(=O)(=O)c2cc(Br)cc3c2N(C(C)=O)C(C)C3)CC1 (stereo unspecified)
inactive: growth inhibition [1] -11.1% | growth inhibition [2] -29% | viability increase [3] 0.29% | viability [4] 93.4% | viability [5] 93.2% | inhibition [6] 1.19% | RAM network inhibition [7] 11.2%

Cn1c(=O)oc2cc(S(=O)(=O)N3CCCC(C(=O)N4CCc5ccccc5C4)C3)ccc21 (stereo unspecified)
inactive: growth inhibition [1] 1.16% | growth inhibition [2] -8.79% | viability increase [3] -2.62% | viability [4] 87.8% | viability [5] 84.9% | inhibition [6] 1.8% | RAM network inhibition [7] -0.89%

CC(C)CCNC(=O)Cn1c(=O)oc2cc(S(=O)(=O)N3CCc4ccccc43)ccc21
inactive: growth inhibition [1] -6.32% | growth inhibition [2] -5.12% | viability increase [3] -5.87% | viability [4] 71.8% | viability [5] 62.5% | inhibition [6] 1.15% | RAM network inhibition [7] 1.07%

CN(C)CCNC(=O)c1cc2cc(Br)ccc2oc1=O
inactive: growth inhibition [1] -22.2% | growth inhibition [2] -8.59% | viability increase [3] -2.26% | viability [4] 81.6% | viability [5] 84.5% | inhibition [6] 0.755% | RAM network inhibition [7] 2.26%

O=C(CSc1nc2c(cnn2-c2ccc(F)cc2)c(=O)[nH]1)N1CCCCC1
inactive: growth inhibition [1] -8.1% | growth inhibition [2] 7.12% | viability increase [3] -3.71% | viability [4] 91.7% | viability [5] 84.7% | inhibition [6] 2.99% | RAM network inhibition [7] 1.77%

O=S(=O)(c1ccc(OCc2nc3ccccc3s2)c(Cl)c1)N1CCOCC1
inactive: growth inhibition [1] -7% | growth inhibition [2] 9.42% | viability increase [3] -0.83% | viability [4] 91.5% | viability [5] 88.6% | inhibition [6] 1.26% | RAM network inhibition [7] -0.57%

Cn1cc(S(=O)(=O)Nc2ccc(F)cc2F)c(=O)n(C)c1=O
inactive: growth inhibition [1] -11.6% | growth inhibition [2] 0.815% | viability increase [3] 0.9% | viability [4] 98.8% | viability [5] 95% | inhibition [6] 1.39% | RAM network inhibition [7] 1.28%

COc1cc(C2C(C(=O)Nc3ccc(F)cc3)=C(C)Nc3nc(CCCO)nn32)cc(OC)c1OC (stereo unspecified)
inactive: growth inhibition [1] -2.56% | growth inhibition [2] -11.4% | viability increase [3] -1.09% | viability [4] 105% | viability [5] 92.7% | inhibition [6] 2.58% | RAM network inhibition [7] 1.42%

CCCC(=O)NCCCc1nc2ccccc2n1C(C)C
inactive: growth inhibition [1] -18.1% | growth inhibition [2] -23.6% | viability increase [3] 1.18% | viability [4] 102% | viability [5] 96.2% | inhibition [6] 1.66% | RAM network inhibition [7] 3.95%

O=C(Cn1cc2c(n1)CCCC2)NC1CCN(Cc2ccccc2)CC1
inactive: growth inhibition [1] 2.67% | growth inhibition [2] 5.09% | viability increase [3] -1.67% | viability [4] 87% | viability [5] 87% | inhibition [6] 0.965% | RAM network inhibition [7] -0.16%
